T cruzi repl: inhibitors of intracellular T. cruzi growth, primary screen, luminescence, NIH3T3 host cells. T. cruzi beta-gal in NIH3T3, 90 h. actives 1.4% (n = 300,000). inhibition, % (test concentration not listed);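 active = mean inhibition across valid replicates above about 55%, limit read from the data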;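 note: signal also drops with host cell toxicity which is not excluded here; 0% = plate median of DMSO wells and 100% = zero luminescence signal; higher percent means less beta-gal luminescence so fewer parasites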
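Test system: β-gal T. cruzi (Tulahuen C4) inside NIH/3T3 cells / Quantity: 5,000 cells/well / Measured by: luminescence from GalScreen with 0.05% NP40, read after 60 min / Medium: DMEM plus 2% FBS / Measure: parasite load inhibition, % / Reagent: Tulahuen C4 trypomastigotes, 5000/well / Schedule: co-culture of at least 90 h after 3 h attachment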
WT yeast gro inh: growth inhibition of WT strain, primary screen, mitochondrial fusion inhibitor project, WT and mutant strains, chemical genetic; mitochondrial fusion phenotypic screen; inhibition, % at 10 µM; actives 2.1% (n = 190,000); in the data active = inhibition above about 58%; tested in S. cerevisiae
CSC inhib: cancer stem cell viability inhibitors, primary screen, luminescence | inhibition, % at 7.5 µM | cancer stem cell-like cells viability | actives 1.1% (n = 300,000); in the data active = inhibition above about 75%; tested in HMLE shEcad cells
Efflux pump mplx: inhibitors of Candida efflux pumps in yeast, primary screen, S. cerevisiae, Nile Red, multiplex; inhibition, % at 10 µM; AID 485275, 2010; S. cerevisiae Candida pump triplex; actives 0.44% (n = 330,000);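 active = plate passing quality check with inhibition over a set limit, or well fluorescence over plate mean plus 4 SD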;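 note: Nile Red retained in pooled yeast measured as flow cytometry median fluorescence; 0% = buffer negative control and 100% = Enniatin B positive control; higher means more Nile Red kept so more efflux inhibition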
SUMO Mot1 rescue: yeast Mot1-301 growth rescue at high temperature, primary screen, SUMOylation pathway inhibitor project, S. cerevisiae, ATP luminescence, 38.5C; S. cerevisiae Mot1-301 growth rescue; percent above DMSO median, 100 means doubled; growth rescue, % at 18.8 µM; actives 1% (n = 320,000); AID 2716, 2010;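 active = every valid replicate shows activation above 250% relative to neutral control wells; inactive = the rest, any valid replicate at or below 250%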;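 note: OY570 slx delta 5 strain wells were the positive control but not used for scaling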
Beta apoptosis: inhibitors of cytokine-induced beta cell apoptosis, primary screen, luminescence | INS-1E cytokine-induced death, ATP luminescence, 48 h; percent of positive-control rescue, neutral wells zero | protection from apoptosis, % (concentration not given with the values) | actives 0.8% (n = 300,000) | AID 435005, 2010;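 active = Every replicate reaches about 75%, or at least half do and their mean reaches it too, limit read from the data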;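 note: 0% = cytokine-treated negative control wells and 100% = positive control rescue; higher means more ATP so stronger rescue from cytokine killing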
Starred values were filed as active, the others as inactive; / = no result shown. Only some compounds are listed: those with a hit (about 4.8% of all), similar ones and a draw of the others.

SMILES | T cruzi repl | WT yeast gro inh | CSC inhib | Efflux pump mplx | SUMO Mot1 rescue | Beta apoptosis
CCc1ccccc1OCC(=O)Nc1ccc(S(N)(=O)=O)cc1 | -17 | 0 | -3 | 0 | 5 | -2
COc1cccc(Nc2nc(N)nc(CCl)n2)c1 | 69* | / | -1 | 0 | 13 | -11
COc1cccc(OC)c1C(=O)Nc1ccc(C(=O)c2ccncc2)cc1 | -5 | / | -4 | 0 | 0 | /
O=C(CNC(=O)c1ccc(Br)o1)NNC(=O)COc1ccccc1Cl | / | / | -9 | 0 | 0 | 0
COc1ccc(C(CCN)Cc2ccccc2)cc1 (stereo unspecified) | 89* | 2 | -5 | 0 | 16 | 0
Cc1ccccc1-c1ncc(CN2CCC(CO)(CCCc3ccccc3)CC2)cn1 | 33 | 87* | 4 | 0 | -40 | -2
C=C(C)C(O)Cc1c(OC)ccc(C(=O)/C=C/c2ccc(O)cc2)c1O (stereo unspecified) | / | / | / | 0 | / | /
C/C=N/NC(=O)c1cc(Br)ccc1O | -14 | 18 | / | 0 | 572 | -2
COc1ccc(Nc2nc(-c3cccc([N+](=O)[O-])c3)nc3ccccc23)cc1 | 65* | -6 | 124* | -2 | -8 | 11
COC(=O)CN(c1ccc2c(c1)OCCO2)S(=O)(=O)c1ccccc1 | -18 | 73* | 1 | 0 | 3 | -7
CCOC(=O)c1ccc(NCc2cccnc2)cc1 | 7 | / | -8 | 0 | 147 | 12
CN1CCN(c2ccc(-c3ccc4ccccc4n3)cc2)CC1 | 44 | 73* | / | / | / | /
CC(C)[C@H](NC(=O)[C@@H]1Cc2ccccc2CN1)C(=O)Nc1ccc2c(c1)OCO2 | 2 | / | 17 | 0 | -3 | -1
O=C(O)c1cc(S(=O)(=O)N2CCCCC2)sc1Cl | -7 | -9 | -15 | 0 | 219 | -2
CCCC(=O)Nc1cc2c3c(c1)C(C)C(=O)N3CCC2 (stereo unspecified) | -8 | / | -9 | 0 | -16 | -11
CC(C)c1ccc(S(=O)(=O)/N=C2/C=C(Sc3ncn[nH]3)C(=O)c3ccccc32)cc1 | / | 47 | 105* | 0 | -17 | 132*
O=C(Nc1ccc(O)c(-c2nc3ccccc3o2)c1)C1(c2ccc(Br)cc2)CCCC1 | 1 | -6 | 84* | -5 | -19 | 4
CC(C)(CNC(=O)c1cc(Cl)c(O)c(Cl)c1)N1CCCCC1 | 4 | / | / | 0 | -5 | 0
Cc1ccc(NC(=O)CCCc2ccccc2)c([N+](=O)[O-])c1 | -3 | / | -16 | 0 | -16 | -9
CCc1ccc(NC(=S)NCc2ccccc2)cc1 | -8 | 70* | -11 | 0 | 16 | 6
Fc1ccccc1NC(=S)Nc1ccc(Br)cc1 | -35 | 62* | -10 | 0 | -8 | -5
O=C(Nc1ccc(N2CCCC2)c(Cl)c1)c1ccc(Br)o1 | 55* | 17 | 1 | 0 | 119 | 23
CC(=O)NC/C(C)=N\Nc1ccc([N+](=O)[O-])cc1 | -3 | 78* | 21 | 0 | 279* | 5
Fc1ccc(Nc2nc(NCc3ccco3)c3ccccc3n2)cc1 | 57* | / | 86* | 0 | -37 | 44
O=C(NC1CCC(O)CC1)c1cccc2cccnc12 (stereo unspecified) | -10 | / | 2 | 0 | 5 | -4
CC[C@H]1C/C=C\Cc2ccccc2[C@H](C(=O)C[C@@H](O)CC(C)=O)OC1=O | / | / | / | 0 | -16 | -6
Cc1ccc(NNC(=O)c2cc(C(C)(C)C)nn2Cc2ccccc2)cc1 | 26 | / | 93* | 0 | 242 | 7
CN(C)CCCOc1ccc(Cl)cc1Br | 68* | 2 | -12 | 0 | 6 | -7

Source: PubChem BioAssay
